Where only a bound is given, the exact number is not on record here.

The first test addresses T1, Diacylglycerol lipase-alpha (Homo sapiens, UniProt Q9Y4D2).
T1 sequence (Q9Y4D2 whole entry): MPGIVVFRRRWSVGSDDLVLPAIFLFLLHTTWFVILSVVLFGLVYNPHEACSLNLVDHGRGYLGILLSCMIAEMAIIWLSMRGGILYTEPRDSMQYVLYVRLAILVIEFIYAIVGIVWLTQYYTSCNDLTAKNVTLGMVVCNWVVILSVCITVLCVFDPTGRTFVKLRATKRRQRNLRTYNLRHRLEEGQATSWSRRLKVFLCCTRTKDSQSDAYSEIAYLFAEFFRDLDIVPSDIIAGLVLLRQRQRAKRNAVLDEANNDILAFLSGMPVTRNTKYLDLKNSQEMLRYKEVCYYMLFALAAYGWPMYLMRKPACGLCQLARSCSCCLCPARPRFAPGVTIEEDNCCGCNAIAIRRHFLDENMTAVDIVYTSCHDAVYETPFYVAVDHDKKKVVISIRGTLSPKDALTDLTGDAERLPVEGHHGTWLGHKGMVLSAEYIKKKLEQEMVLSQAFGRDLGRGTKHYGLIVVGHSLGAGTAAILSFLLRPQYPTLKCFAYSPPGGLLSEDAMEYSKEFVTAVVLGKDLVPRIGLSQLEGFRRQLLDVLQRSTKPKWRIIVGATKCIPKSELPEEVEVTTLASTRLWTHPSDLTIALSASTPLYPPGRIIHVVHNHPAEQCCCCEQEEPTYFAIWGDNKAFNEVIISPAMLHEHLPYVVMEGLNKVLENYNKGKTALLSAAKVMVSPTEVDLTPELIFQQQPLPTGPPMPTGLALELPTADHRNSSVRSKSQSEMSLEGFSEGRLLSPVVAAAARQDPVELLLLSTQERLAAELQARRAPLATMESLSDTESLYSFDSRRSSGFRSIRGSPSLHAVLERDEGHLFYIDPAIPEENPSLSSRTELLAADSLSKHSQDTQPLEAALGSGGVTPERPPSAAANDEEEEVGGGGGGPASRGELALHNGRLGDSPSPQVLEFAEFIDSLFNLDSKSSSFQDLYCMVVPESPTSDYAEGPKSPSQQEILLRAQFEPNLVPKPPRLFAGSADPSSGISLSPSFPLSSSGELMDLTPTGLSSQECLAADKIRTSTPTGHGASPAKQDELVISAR
Put plainly: Inhibition of full-length human DAGLalpha expressed in HEK293T cell membranes using para-nitrophenylbutyrate by colorimetric assay. The test is classed as cell-based, HEK-293T.
Conditions: not given
A digest of the protocol:
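Membranes from HEK293T cells transiently transfected with full-length human DAGL-α (pcDNA3.1; PEI transfection, harvested at 72 h), diluted to 0.05 μg/μL final protein in 50 mM HEPES pH 7.2. Screen at 10 μM in duplicate; dose response by 10-fold serial dilution.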
A word on the IC50: it is the concentration needed to halve the response being measured. `O=C(CCCCCCc1ccccc1)c1ncc(-c2ccccc2)o1`: the IC50 is > 10 µM.

On to `O=C(CCCCCCc1ccccc1)c1nnc(-c2ccccc2)o1`, for which the IC50 was > 10 µM.

Consider `O=C(CCCCCCc1ccccc1)c1nnc(-c2ccccn2)o1`, for which the IC50 is > 10 µM.

Take `O=C(CCCCCCCc1ccccc1)c1nc2ncccc2o1`: the midpoint of inhibition, the IC50, lay at 0.0468 µM.

`O=C(CCCCCCc1ccccc1)c1nnc(-c2ccncc2)o1`: the IC50 is > 10 µM.

For the molecule `CCCCCCCCCCCCCCCC(=O)c1nc2ncccc2o1`, inhibition was half-maximal at 0.0646 µM (IC50).

Molecule `CCCCCCCCCCCCCC(=O)c1nc2ncccc2o1` had an IC50 of 0.0741 µM. This IC50 and that of the molecule before are within 1.5-fold of each other.

As to `CCCCCCCCCC(=O)c1nc2ncccc2o1`, the midpoint of inhibition, the IC50, lay at 0.0741 µM.

For `CCCCCC(=O)c1nc2ncccc2o1`, the IC50 is > 10 µM.

Regarding `CC(=O)c1nc2ncccc2o1`, the IC50 is > 10 µM.

Molecule `O=C(CCCCCCCCc1ccccc1)c1nc2ncccc2o1` showed an IC50 of 0.00363 µM. This lies in the single-digit nanomolar range.

For `CN(C)C(=O)c1cnc(C(=O)CCCCCCc2ccccc2)o1`, the IC50 is > 10 µM.

With `CC(=O)c1cnc(C(=O)CCCCCCc2ccccc2)o1`, the IC50 was > 10 µM.

As to `CNC(=O)c1cnc(C(=O)CCCCCCc2ccccc2)o1`, the IC50 was > 10 µM.

Turning to `CSc1cnc(C(=O)CCCCCCc2ccccc2)o1`, the IC50 is > 10 µM.

For `O=C(CCCCCCc1ccccc1)c1ncco1`, the IC50 was > 10 µM.

As for `COc1ccc(-c2cnc(C(=O)CCCCCCc3ccccc3)o2)cc1`, the IC50 was > 10 µM.

For the molecule `O=C(CCCCCCc1ccccc1)c1ncc(-c2ccc(C(=O)C(F)(F)F)cc2)o1`, the IC50 was > 10 µM.

As for `Cc1ccc(-c2cnc(C(=O)CCCCCCc3ccccc3)o2)nc1`, the IC50 was > 10 µM.

For the molecule `O=C(CCCCCCc1ccccc1)c1ncc(C(=O)C(F)(F)F)o1`, the IC50 is 1.82 µM.

For `O=C(CCCCCCc1ccccc1)c1ncc(Cl)o1`, the IC50 was > 10 µM.

Consider `O=Cc1cnc(C(=O)CCCCCCc2ccccc2)o1`, for which the IC50 is > 10 µM.

`N#Cc1cnc(C(=O)CCCCCCc2ccccc2)o1`: the IC50 was > 10 µM.

Regarding `COC(=O)c1cnc(C(=O)CCCCCCc2ccccc2)o1`, the IC50 is > 10 µM.

Take `Cc1cnc(C(=O)CCCCCCc2ccccc2)o1`: the IC50 was > 10 µM.

For `O=C(CCCCCCc1ccccc1)c1ncc(-c2ccc(F)cc2)o1`, the IC50 was > 10 µM.

`O=C(CCCCCCc1ccccc1)c1ncc(-c2ccccc2F)o1`: the IC50 is > 10 µM.

`CCCCCCCC(=O)c1nc2ncccc2o1` gave an IC50 of 0.631 µM.

`CCCCCCCCCCCC(=O)c1nc2ncccc2o1`: it took 0.0309 µM to reach half-maximal inhibition (IC50).

Take `O=C(CCCc1ccccc1)c1nc2ncccc2o1`: the IC50 was 2.24 µM.

`CCCCCCCC/C=C\CCCCCCCC(=O)c1nc2ncccc2o1` had an IC50 of 0.0263 µM.

Consider `O=C(CCCCCCc1ccccc1)c1nnc(-c2cccnc2)o1`, for which the IC50 is > 10 µM.

Molecule `O=C(CCCCCCc1ccccc1)c1nc2ncccc2o1` gave an IC50 of 0.525 µM.

As to `O=C(CCCCCCc1ccccc1)c1ncc(Br)o1`, the IC50 was > 10 µM.

Take `O=C(CCCCCCc1ccccc1)c1ncc(C(F)(F)F)o1`: the 50% inhibitory concentration (IC50) is > 10 µM.

With `CS(=O)(=O)c1cnc(C(=O)CCCCCCc2ccccc2)o1`, the IC50 was > 10 µM.

The molecule `CC(C)(C)C(=O)c1coc(C(=O)CCCCCCc2ccccc2)n1` showed an IC50 of 0.479 µM.

Consider `O=C(CCCCCCc1ccccc1)c1ncc(-c2ccc(C(F)(F)F)cn2)o1`, for which the IC50 was > 10 µM.

In the case of `CS(=O)(=O)c1coc(C(=O)CCCCCCc2ccccc2)n1`, half-maximal inhibition (IC50) was put at 0.389 µM.

As for `O=C(CCCCCCc1ccccc1)c1nnc(-c2ccccc2)[nH]1`, the IC50 was > 10 µM.

On to `C=CCCCCCCCC(=O)c1nc2ncccc2o1`, for which 0.55 µM corresponded to half-maximal inhibition (IC50).

For `COc1cnc(C(=O)CCCCCCc2ccccc2)o1`, the IC50 was > 10 µM.

Turning to `O=C(CCc1ccccc1)c1nc2ncccc2o1`, the IC50 is 18.2 µM.

In the case of `COc1ccc(-c2cnc(C(=O)CCCCCCc3ccccc3)o2)nc1`, the IC50 is > 10 µM.

For `O=C(CCCCCCc1ccccc1)c1ncc(-c2cccc(F)c2)o1`, the IC50 was > 10 µM.

`CCCCC(=O)c1nc2ncccc2o1`: the IC50 was > 10 µM.

Take `O=C(CCCCCCc1ccccc1)c1nnc(-c2ccco2)o1`: the IC50 is > 10 µM.

For `O=C(CCCCCCc1ccccc1)c1nc(Br)co1`, the IC50 was > 10 µM.

Regarding `O=C(CCCCCCc1ccccc1)c1ncno1`, the IC50 was > 10 µM.

For `Cn1nnnc1C(=O)CCCCCCc1ccccc1`, the IC50 is > 10 µM.

For the molecule `O=C(CCCCCCc1ccccc1)c1cccnn1`, the IC50 was > 10 µM.

In the case of `O=C(CCCCCCc1ccccc1)c1nnn[nH]1`, the IC50 is > 10 µM.

`O=C(CCCCCCc1ccccc1)c1nc(-c2ccccc2)co1` gave an IC50 of 8.71 µM.

For the molecule `CNC(=O)c1coc(C(=O)CCCCCCc2ccccc2)n1`, the IC50 was > 10 µM.

Regarding `O=Cc1coc(C(=O)CCCCCCc2ccccc2)n1`, the IC50 was 1.51 µM.

On to `CSc1coc(C(=O)CCCCCCc2ccccc2)n1`, for which the IC50 was > 10 µM.

For the molecule `O=C(CCCCCCc1ccccc1)c1nc(C(=O)C(F)(F)F)co1`, the IC50 is 0.123 µM.

As for `COC(=O)c1coc(C(=O)CCCCCCc2ccccc2)n1`, the IC50 was 0.631 µM.

Take `O=C(CCCCCCc1ccccc1)c1nc(-c2ccccn2)co1`: the IC50 is > 10 µM.

The molecule `CC(=O)c1coc(C(=O)CCCCCCc2ccccc2)n1` showed an IC50 of 0.123 µM.

Molecule `O=C(CCCCCCc1ccccc1)c1nc(C(F)(F)F)co1` showed an IC50 of 0.214 µM.

The molecule `O=C(CCCCCCc1ccccc1)c1nc(I)co1` showed an IC50 of 2.34 µM. Compared with the last molecule, the IC50 is about 11-fold higher.

Turning to `Cc1coc(C(=O)CCCCCCc2ccccc2)n1`, the IC50 is > 10 µM.

In turn, `N#Cc1coc(C(=O)CCCCCCc2ccccc2)n1` showed an IC50 of 0.575 µM.

The molecule `O=C(CCCCCCc1ccccc1)c1nc(Cl)co1` showed a concentration for half-maximal inhibition (IC50) of 2.4 µM. This IC50 lies about 4.2-fold higher than the previous one.

As for `CN(C)C(=O)c1coc(C(=O)CCCCCCc2ccccc2)n1`, inhibition was half-maximal at 3.39 µM (IC50).

Take `O=C(CCCCc1ccccc1)c1nc2ncccc2o1`: 0.204 µM corresponded to half-maximal inhibition (IC50).

Take `O=C(CCCCCCc1ccccc1)c1nc(-c2cccs2)no1`: the IC50 is 1.95 µM.

Regarding `O=C(O)c1cccc(-c2noc(C(=O)CCCCCCc3ccccc3)n2)n1`, the IC50 was > 10 µM.

As for `Cn1nnc(C(=O)CCCCCCc2ccccc2)n1`, the IC50 is > 10 µM.

`O=C(CCCCCCc1ccccc1)c1nnn(-c2ccccn2)n1`: the IC50 is > 10 µM.

Molecule `O=C(CCCCCCc1ccccc1)c1nnco1` had an IC50 of 2.69 µM.

Regarding `COC(=O)c1nc(C(=O)CCCCCCc2ccccc2)no1`, the IC50 is > 10 µM.

As to `COC(=O)c1nnc(C(=O)CCCCCCc2ccccc2)[nH]1`, the IC50 is > 10 µM.

Consider `O=C(CCCCCCc1ccccc1)c1nnn(-c2ccco2)n1`, for which the IC50 is > 10 µM.

As for `O=C(CCCCCCc1ccccc1)c1noc(-c2ccccn2)n1`, the IC50 was > 10 µM.

In the case of `O=C(CCCCCCc1ccccc1)c1noc(-c2cccs2)n1`, the IC50 is > 10 µM.

`O=C(CCCCCCc1ccccc1)c1nc(-c2ccccn2)no1` gave an IC50 of 2.75 µM. This counts as single-digit micromolar.

In turn, `O=C(CCCCCCc1ccccc1)c1nc(-c2ccco2)no1` showed an IC50 of 0.933 µM.

Turning to `N#Cc1cccc(-c2noc(C(=O)CCCCCCc3ccccc3)n2)n1`, half-maximal inhibition (IC50) was put at 1.05 µM.

`O=C(CCCCCCc1ccccc1)c1nnc(-c2ccco2)[nH]1`: the IC50 is > 10 µM.

In the case of `O=C(CCCCCCc1ccccc1)c1nnc(-c2cccs2)[nH]1`, the IC50 was > 10 µM.

For the molecule `O=C(CCCCCCc1ccccc1)c1ccc(-c2ccccn2)nn1`, the IC50 was > 10 µM.

For the molecule `O=C(CCCCCCc1ccccc1)c1ccc(-c2cccs2)nn1`, the IC50 is > 10 µM.

In the case of `O=C(CCCCCCc1ccccc1)c1nc(-c2cccc(I)n2)no1`, the IC50 was > 10 µM.

As to `O=C(CCCCCCc1ccccc1)c1ccc(-c2ccco2)nn1`, the IC50 was > 10 µM.

As to `O=C(CCCCCCc1ccccc1)c1noc(-c2ccco2)n1`, the IC50 is > 10 µM.

`O=C(CCCCCCc1ccccc1)c1nnn(-c2cccs2)n1`: the IC50 is > 10 µM.

Regarding `O=C(CCCCCCc1ccccc1)c1nnc(-c2ccccn2)[nH]1`, the IC50 was > 10 µM.

`COC(=O)c1cccc(-c2noc(C(=O)CCCCCCc3ccccc3)n2)n1`: the IC50 is > 10 µM.

As to `O=C(CCCCCCc1ccccc1)c1nc(-c2cccc(Cl)n2)no1`, the IC50 is > 10 µM.

In turn, `O=C(CCCCCCc1ccccc1)c1nc(-c2cccc(Br)n2)no1` had an IC50 of 2.04 µM.

`O=C(CCCCCCc1ccccc1)c1nc(-c2ccncc2)co1`: the IC50 was > 10 µM.

As to `COc1coc(C(=O)CCCCCCc2ccccc2)n1`, the IC50 is > 10 µM.

Staying with this test, now noted: hek-293t.
By pIC50 is commonly meant the IC50 on a negative log10 scale, so that one unit is a factor of ten. Read a low pIC50 as a large IC50. As to `O=C(CCCCCCc1ccccc1)c1nnn[nH]1`, the pIC50 is on record as < 5.
